Data: ChEMBL document CHEMBL1139303, “One-pot synthesis of 5-phenylimino, 5-thieno or 5-oxo-1,2,3-dithiazoles and evaluation of their antimicrobial and antitumor activity” (2009)
Values after ≈ are worked out from the molar mass of the structure shown. Active and inactive are the calls of the source. The rule behind the calls is not given here.

What was measured:
Enterococcus faecalis [1] = assay: Antibacterial activity against Enterococcus faecalis CIP 103214 after 24 hrs by broth macrodilution method; assay type: functional; conditions: CIP 103214, 24 h
Outline: (§1)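 Bacteria pre-grown 24 h on nutritive agar (tryptone soy agar for E. faecalis, L. inocua) at 37 °C (30 °C for E. faecalis, L. inocua, B. cereus). MIC and MBC determined by macro-dilution broth method; MBC = lowest concentration killing 99.99% of inoculum. Compounds in DMSO, max 2.13% solvent in cultures. Triplicate.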

Candida albicans [2] = assay: Antifungal activity against Candida albicans ATCC 10231 after 24 hrs by broth macrodilution method; assay type: functional; conditions: ATCC 10231, 24 h
Outline: (§2)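 Yeasts pre-grown on yeast extract peptone dextrose medium, 30 °C, 24 h. MIC and MFC by macro-dilution broth method; compounds in DMSO, max 2.13% solvent in cultures. Amphotericin B and fluconazole as references. MFC/MIC ratio computed; ≥4 taken as fungistatic. Triplicate.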

MDA-MB-231 [3] = assay: Antiproliferative activity against human MDA-MB-231 cells after 72 hrs by MTT assay; assay type: functional; conditions: MDA-MB-231, 72 h
Outline: (§3)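 5000 cells per well added to pre-equilibrated medium at 37 °C; compounds from 10^-3 M DMSO stocks, final 10^-5 M. After 72 h, MTT (5 g/L) for 4 h, formazan dissolved in DMSO, OD 550 nm. % growth inhibition vs 1% DMSO medium (0%) and 10% SDS lysis (100%); mean ± SEM, 24 measures, three independent experiments.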

Pichia kudriavzevii = assay: Antifungal activity against Issatchenkia orientalis DSM6128 at 50 ug after 24 hrs by agar diffusion method; assay type: functional, organism-based
Outline: (§4)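 Yeasts grown on yeast extract peptone dextrose medium at 30 °C for 24 h, then agar well diffusion with 50 µg compound in 80% DMSO; 80% DMSO alone as control. Averaged inhibition zone diameter from triplicate, scored 6-9, 9-12 or >12 mm.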

Klebsiella pneumoniae = assay: Antibacterial activity against Klebsiella pneumoniae CIP 53153 at 50 ug after 24 hrs by agar diffusion method; assay type: functional, organism-based
Outline: (§5)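 Bacteria pre-grown 24 h on nutritive agar (tryptone soy agar for E. faecalis, L. inocua) at 37 °C (30 °C for E. faecalis, L. inocua, B. cereus). Agar well diffusion with 50 µg compound in 80% DMSO; 80% DMSO alone as control. Inhibition zone diameter averaged from triplicate, scored 6-9, 9-12, >12 mm.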

Candida albicans [4] = assay: Antifungal activity against Candida albicans ATCC 10231 at 50 ug after 24 hrs by agar diffusion method; assay type: functional; conditions: ATCC 10231, 24 h, read-out: IZ; outline: as §4
MDA-MB-231 [5] = assay: Antiproliferative activity against human MDA-MB-231 cells at 10 uM after 72 hrs by MTT assay; assay type: functional; conditions: MDA-MB-231, 72 h; outline: as §3
Bacillus cereus [6] = assay: Antibacterial activity against Bacillus cereus after 24 hrs by broth macrodilution method; assay type: functional; outline: as §1
Candida tropicalis [7] = assay: Antifungal activity against Candida tropicalis DSM 1346 after 24 hrs by broth macrodilution method; assay type: functional; conditions: DSM 1346, 24 h; outline: as §2
Listeria innocua [8] = assay: Antibacterial activity against Listeria innocua at 50 ug after 24 hrs by agar diffusion method; assay type: functional; conditions: for zone of inhibition at 50 µg/disc: read-out: IZ; outline: as §5
Escherichia coli [9] = assay: Antibacterial activity against Escherichia coli ATCC 25922 at 50 ug after 24 hrs by agar diffusion method; assay type: functional; conditions: for zone of inhibition at 50 µg/disc: ATCC 25922, 24 h, read-out: IZ; outline: as §5
Staphylococcus aureus [10] = assay: Antibacterial activity against Staphylococcus aureus ATCC 25923 after 24 hrs by broth macrodilution method; assay type: functional; conditions: ATCC 25923, 24 h; outline: as §1
MCF7 = assay: Antiproliferative activity against human MCF7 cells after 72 hrs by MTT assay; assay type: functional; conditions: MCF7, 72 h; outline: as §3
Candida tropicalis [11] = assay: Antifungal activity against Candida tropicalis DSM 1346 at 50 ug after 24 hrs by agar diffusion method; assay type: functional; conditions: DSM 1346, 24 h, read-out: IZ; outline: as §4
Pseudomonas aeruginosa = assay: Antibacterial activity against Pseudomonas aeruginosa ATCC 27853 at 50 ug after 24 hrs by agar diffusion method; assay type: functional, organism-based; outline: as §5
Nakaseomyces glabratus [12] = assay: Ratio of MFC to MIC against Candida glabrata DSM6425; assay type: functional; outline: as §2
Staphylococcus aureus [13] = assay: Antibacterial activity against Staphylococcus aureus ATCC 25923 at 50 ug after 24 hrs by agar diffusion method; assay type: functional; conditions: for zone of inhibition at 50 µg/disc: Staphylococcus aureus, ATCC 25923, 24 h, read-out: IZ; outline: as §5
Bacillus cereus [14] = assay: Antibacterial activity against Bacillus cereus at 50 ug after 24 hrs by agar diffusion method; assay type: functional; conditions: read-out: IZ; outline: as §5
Enterococcus faecalis [15] = assay: Antibacterial activity against Enterococcus faecalis CIP 103214 at 50 ug after 24 hrs by agar diffusion method; assay type: functional; conditions: for zone of inhibition at 50 µg/disc: CIP 103214, 24 h, read-out: IZ; outline: as §5
Nakaseomyces glabratus [16] = assay: Antifungal activity against Candida glabrata DSM6425 after 24 hrs by broth macrodilution method; assay type: functional; conditions: DSM6425, 24 h; outline: as §2
Escherichia coli [17] = assay: Antibacterial activity against Escherichia coli ATCC 25922 after 24 hrs by broth macrodilution method; assay type: functional; conditions: ATCC 25922, 24 h; outline: as §1
Listeria innocua [18] = assay: Antibacterial activity against Listeria innocua after 24 hrs by broth macrodilution method; assay type: functional; outline: as §1
Nakaseomyces glabratus [19] = assay: Antifungal activity against Candida glabrata DSM6425 at 50 ug after 24 hrs by agar diffusion method; assay type: functional; conditions: DSM6425, 24 h, read-out: IZ; outline: as §4
Candida tropicalis [20] = assay: Ratio of MFC to MIC against Candida tropicalis DSM 1346; assay type: functional; outline: as §2
Candida albicans [21] = assay: Ratio of MFC to MIC against Candida albicans ATCC 10231; assay type: functional
Outline: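 C. albicans ATCC10231 was pre-grown on yeast extract peptone dextrose agar for 24 h at 30 °C. MIC and MFC were determined by broth macro-dilution, with compounds dissolved in DMSO at no more than 2.13% solvent in the liquid culture. Each endpoint was measured in triplicate, and the MFC was divided by the MIC to give the ratio.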

| SMILES | MFC (Candida albicans [2]) | MIC (Candida albicans [2]) | GI50 (MDA-MB-231 [3]) | Activity (Pichia kudriavzevii) | Activity (Klebsiella pneumoniae) | zone of inhibition at 50 µg/disc (Candida albicans [4]) | inhibition at 10 µM (MDA-MB-231 [5]) | MBC (Bacillus cereus [6]) | MIC (Bacillus cereus [6]) | MFC (Candida tropicalis [7]) | MIC (Candida tropicalis [7]) | MBC (Staphylococcus aureus [10]) | MIC (Staphylococcus aureus [10]) | GI50 (MCF7) | zone of inhibition at 50 µg/disc (Candida tropicalis [11]) | Activity (Pseudomonas aeruginosa) | Ratio (Nakaseomyces glabratus [12]) | zone of inhibition at 50 µg/disc (Bacillus cereus [14]) | MFC (Nakaseomyces glabratus [16]) | MIC (Nakaseomyces glabratus [16]) | further results |
| --- | --- | --- | --- | --- | --- | --- | --- | --- | --- | --- | --- | --- | --- | --- | --- | --- | --- | --- | --- | --- | --- |
| CCOC(=O)c1nssc1=S | > 48 µg/mL | 48 µg/mL (≈ 232 µM) | > 10 µM | inactive | inactive | > 12 mm | 0% | > 48 µg/mL | > 48 µg/mL | > 48 µg/mL | 48 µg/mL (≈ 232 µM) | > 48 µg/mL | 48 µg/mL (≈ 232 µM) | > 10 µM | 6 mm | inactive | 1.5 | 9 mm | 48 µg/mL (≈ 232 µM) | 32 µg/mL (≈ 154 µM) | MBC (Enterococcus faecalis [1]): > 48 µg/mL; MIC (Enterococcus faecalis [1]): > 48 µg/mL; zone of inhibition at 50 µg/disc (Listeria innocua [8]): 6 mm; zone of inhibition at 50 µg/disc (Escherichia coli [9]): 9 mm; Activity (Staphylococcus aureus [13]): 12 mm; zone of inhibition at 50 µg/disc (Enterococcus faecalis [15]): 9 mm; MBC (Escherichia coli [17]): > 48 µg/mL; MIC (Escherichia coli [17]): > 48 µg/mL; MBC (Listeria innocua [18]): > 48 µg/mL; MIC (Listeria innocua [18]): 32 µg/mL (≈ 154 µM); zone of inhibition at 50 µg/disc (Nakaseomyces glabratus [19]): 6 mm |
| OC(Cn1cncn1)(Cn1cncn1)c1ccc(F)cc1F [FLUCONAZOLE] | > 128 µg/mL | 2 µg/mL (≈ 6.53 µM) |  |  |  |  |  |  |  | > 128 µg/mL | 4 µg/mL (≈ 13.1 µM) |  |  |  |  |  | >32 |  | > 128 µg/mL | 4 µg/mL (≈ 13.1 µM) | Ratio (Candida tropicalis [20]): >32; Ratio (Candida albicans [21]): >64 |
| CCOC(=O)c1nss/c1=N\c1ccccc1 | > 48 µg/mL | 48 µg/mL (≈ 180 µM) | > 10 µM | inactive | inactive | > 12 mm | 0% | > 48 µg/mL | 48 µg/mL (≈ 180 µM) | > 48 µg/mL | 32 µg/mL (≈ 120 µM) | > 48 µg/mL | 48 µg/mL (≈ 180 µM) | > 10 µM | 9 mm | inactive | 1.5 | 6 mm | 48 µg/mL (≈ 180 µM) | 32 µg/mL (≈ 120 µM) | Activity (Listeria innocua [8]): inactive; Activity (Escherichia coli [9]): inactive; zone of inhibition at 50 µg/disc (Staphylococcus aureus [13]): 6 mm; Activity (Enterococcus faecalis [15]): inactive; zone of inhibition at 50 µg/disc (Nakaseomyces glabratus [19]): 9 mm |
| S=c1ssnc1-c1ccccn1 | > 48 µg/mL | 32 µg/mL (≈ 151 µM) | > 10 µM | inactive | inactive | > 12 mm | 0% | > 48 µg/mL | > 48 µg/mL | 48 µg/mL (≈ 226 µM) | 32 µg/mL (≈ 151 µM) | > 48 µg/mL | 48 µg/mL (≈ 226 µM) | > 10 µM | 9 mm | inactive | 6 | 9 mm | 48 µg/mL (≈ 226 µM) | 8 µg/mL (≈ 37.7 µM) | MBC (Enterococcus faecalis [1]): > 48 µg/mL; MIC (Enterococcus faecalis [1]): 48 µg/mL (≈ 226 µM); zone of inhibition at 50 µg/disc (Listeria innocua [8]): 9 mm; zone of inhibition at 50 µg/disc (Escherichia coli [9]): 6 mm; Ratio (Candida tropicalis [20]): 1.5; zone of inhibition at 50 µg/disc (Staphylococcus aureus [13]): 12 mm; zone of inhibition at 50 µg/disc (Enterococcus faecalis [15]): > 12 mm; MBC (Escherichia coli [17]): > 48 µg/mL; MIC (Escherichia coli [17]): > 48 µg/mL; MBC (Listeria innocua [18]): > 48 µg/mL; MIC (Listeria innocua [18]): 16 µg/mL (≈ 75.4 µM); zone of inhibition at 50 µg/disc (Nakaseomyces glabratus [19]): 9 mm |
| C[C@@H]1[C@H](O)[C@@H](C)/C=C/C=C/C=C/C=C/C=C/C=C/C=C/[C@H](O[C@@H]2O[C@H](C)[C@@H](O)[C@H](N)[C@@H]2O)C[C@@H]2O[C@](O)(C[C@@H](O)C[C@@H](O)[C@H](O)CC[C@@H](O)C[C@@H](O)CC(=O)O[C@H]1C)C[C@H](O)[C@H]2C(=O)O [AMPHOTERICIN B] | 0.5 µg/mL (≈ 0.541 µM) | 0.25 µg/mL (≈ 0.271 µM) |  |  |  |  |  |  |  | 2 µg/mL (≈ 2.16 µM) | 1 µg/mL (≈ 1.08 µM) |  |  |  |  |  | 2 |  | 2 µg/mL (≈ 2.16 µM) | 2 µg/mL (≈ 2.16 µM) | Ratio (Candida tropicalis [20]): 2; Ratio (Candida albicans [21]): 2 |
